From PubChem BioAssay
Sampled rows, rich in hits. Any-hit rate of the full collection: about 4%.
rRNA inh HTS: selective bacterial rRNA inhibition in E. coli; E. coli WT GFP vs humanized-ribosome RFP mutants, fluorescence, 24 h; stronger effect = lower value; DMSO median 0, no signal -100; GFP signal change (wild-type ribosome), % (concentration not given with the values); 350,000 compounds, 1.6% hits;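 active = significant combined selectivity score with lowered wild-type GFP, culture density cut under 30%, mutant RFP and density less affected; inactive = any of these conditions unmet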
SIRT5 inh: sirtuin-5 (human) deacylase inhibition | Q9NXA8 | Purified SirT5, succinyl-peptide AMC, trypsin-coupled fluorescence | inhibition, % at 15 µM | 330,000 compounds, 1.1% hits | AID 652115; in the data active = inhibition above about 15%
Target sequence (Q9NXA8 whole entry, looked up): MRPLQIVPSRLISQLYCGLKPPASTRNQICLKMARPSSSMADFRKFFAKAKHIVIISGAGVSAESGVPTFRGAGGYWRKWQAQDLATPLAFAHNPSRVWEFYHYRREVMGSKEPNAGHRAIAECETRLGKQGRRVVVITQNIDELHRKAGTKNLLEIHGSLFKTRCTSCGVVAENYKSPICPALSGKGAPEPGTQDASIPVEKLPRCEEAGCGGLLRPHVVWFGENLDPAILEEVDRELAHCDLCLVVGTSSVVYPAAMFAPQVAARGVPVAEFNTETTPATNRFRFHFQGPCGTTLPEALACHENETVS
Statin myotox sup: protects C2C12 myotubes from simvastatin toxicity | ATP luminescence, 48 h; scaled: DMSO 0, geranylgeraniol control 100 | 330,000 compounds, 0.78% hits | rescue of ATP level, % at 7.49 µM;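 active = mean ATP rescue above about 67%, or every replicate alone reaching that limit, limit read from the data, passing the limit was not always enough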;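 note: myotubes were challenged with 10 µM simvastatin during compound exposure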
E-selectin induc: induces E-selectin expression in human endothelial cells; HUVEC E-selectin immunofluorescence imaging; normalized: neutral wells 0, TNF-alpha wells 100; activation, % at 7.58 µM; 260,000 compounds, 0.37% hits;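 active = mean E-selectin-positive cell signal at least 10% of the positive control, reached in at least 60% of replicates, without over 20% cell loss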
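Test system: HUVEC; input: 3,000 HUVEC/well; measured by: immunofluorescence imaging; read-out: % PE-positive cells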
FN deposit inh: fibronectin deposition inhibition; AH1F fibroblasts, Alexa488-fibronectin deposition fluorescence, overnight; AID 743247; 350,000 compounds, 0.086% hits; inhibition, % at 12.6 µM;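 active = mean inhibition across replicates of 30% or more, regardless of how many single replicates reach that level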
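Material: AH1F fibroblast monolayer depositing Alexa488-labelled fibronectin into matrix / Amount: 10000 AH1F cells per well / Signal: fluorescence 485/525 nm / Medium: DMEM, 2% serum / Compound: single dose, pinned / Incubation: 1 h cell adhesion before compound, then overnight fibronectin incubation / Reagent: Alexa488-FN, 24 nM final / Read-out: inhibition of fibronectin deposition signal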
FGF22 binding: shifts melting point of recombinant human FGF22. recombinant FGF22 thermal shift, SYPRO orange fluorescence; percent of sucrose octasulfate shift, DMSO zero. activity (Tm shift, normalised), % at 9.99 µM. 340,000 compounds, 1.5% hits. AID 651658;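 active = mean Tm shift, scaled 0 neutral to 100 positive control, at about 1.3% or above, every replicate too, limit read from the data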
Target sequence (Q9HCT0 whole entry, looked up): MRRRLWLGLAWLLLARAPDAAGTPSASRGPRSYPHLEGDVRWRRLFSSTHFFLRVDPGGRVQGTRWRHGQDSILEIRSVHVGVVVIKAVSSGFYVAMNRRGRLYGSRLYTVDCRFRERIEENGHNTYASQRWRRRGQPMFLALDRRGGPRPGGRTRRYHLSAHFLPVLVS
Numbers stand for hits; . = inactive; / = not tested or not shown; ! = a repeat was not active.

SMILES	rRNA inh HTS	SIRT5 inh	Statin myotox sup	E-selectin induc	FN deposit inh	FGF22 binding
O=C(NNC(=O)c1ccc(Cl)cc1Cl)c1csc(-c2cccnc2)n1	.	.	.	/	.	.
CN(C)c1ccc(P(=O)(OCc2ccccc2)C(O)c2ccccc2)cc1 (centres undefined)	-20.1	.	.	/	.	.
CCCCCOc1ccc(/C=c2\sc3nc(=O)c(-c4ccccc4)nn3c2=O)cc1OC	.	.	/	/	.	.
Nc1[nH]n2c(=O)cc(-c3ccccc3)nc2c1N=Nc1ccc(S(N)(=O)=O)cc1	-23.7	.	/	/	.	.
Cc1cc(OCc2nc(N)nc(N)c2-c2ccc(Cl)c(Cl)c2)ccc1[N+](=O)[O-]	.	.	/	.	34.0	.
CC(=O)Nc1ccc2c(c1)C(=O)N(C)[C@@H]1CC[C@@H](CC(=O)NC3CCCCC3)O[C@H]1CO2	.	/	.	.	.	.
CC(=O)Nc1ccc(NC(=O)Cn2nc([N+](=O)[O-])c(Br)c2C)cc1	.	.	/	.	.	.
COc1ccc(-[n+]2c(C)cc(/C=C3\Sc4ccccc4N3C)cc2C)cc1	.	26	/	/	.	.
O=C(NCCc1ccccc1)C(=O)c1c[nH]c2ccccc12	.	.	.	/	.	.
C[C@@H]1CN([C@@H](C)CO)C(=O)c2cccc(NS(=O)(=O)c3cn(C)cn3)c2O[C@H]1CN(C)C(=O)Nc1cccc2ccccc12	.	29.3	.	.	.	.
Cc1ccc(N(C(=O)C2CCC(=O)N2)C2(C(=O)NC3CCCCC3)CCCCC2)cc1 (centres undefined)	/	/	119.3	/	/	/
COc1cc(OC)c(-c2nc3c[n+](CC(=O)c4ccccc4)ccc3n2C)cc1OC	/	/	.	/	/	/
COc1cc(NC(=O)C(c2ccccc2)c2ccccc2)c(C(=O)O)cc1OC	-24	.	.	/	.	.
COc1ccc(C#Cc2ccc3c(c2)[C@]2(C(=O)N3)[C@H](C(=O)N3CCN(c4ncccn4)CC3)[C@H]3C(=O)O[C@H](c4ccccc4)[C@H](c4ccccc4)N3[C@@H]2c2ccc(OCCO)cc2)cc1	/	22.8	/	/	/	.
O=C(Nc1ccccc1C(=O)NCCCn1ccnc1)c1ccccc1	.	.	122	/	/	.
Cc1noc(C)c1S(=O)(=O)Nc1ccc2c(c1)C(=O)N([C@@H](C)CO)C[C@H](C)[C@H](CN(C)CC1CCCCC1)OCCCC[C@@H](C)O2	.	.	.	.	/	.
C[C@@H]1CN([C@@H](C)CO)C(=O)c2cc(NC(=O)CCN3CCOCC3)ccc2O[C@H]1CN(C)Cc1ccc(C(=O)O)cc1	.	.	.	/	/	.
COc1cccc(CNc2ccccc2O)c1OCc1ccccc1F	.	.	96.1	/	/	.
O=C(O)COc1ccc(/C=C/c2nc(-c3ccccc3O)n[nH]2)cc1	-17	.	.	.	.	.
COc1ccccc1NC(=O)N[C@H]1CC[C@H](CCn2cc(-c3ccccc3)nn2)O[C@H]1CO	.	.	.	.	/	.
O=C(NC(=S)Nc1cc(S(=O)(=O)N2CCOCC2)ccc1N1CCOCC1)c1ccco1	.	.	/	.	.	.
COc1ccc(-n2c(SCC(N)=O)nc3sc4c(c3c2=O)CCC4)cc1	.	.	.	/	.	43.0
COC(=O)c1ccc(N2C(=O)CC(N(C)Cc3ccccc3)C2=O)cc1 (centres undefined)	/	/	87	/	/	/
CN1C(=O)c2cc(NC(=O)C3CC3)ccc2OC[C@@H]2O[C@@H](CC(=O)NCCc3ccncc3)CC[C@@H]21	.	.	.	.	.	.
O=C(C[C@H]1CC[C@@H]2[C@H](COC[C@H](O)CN2Cc2ccc(Oc3ccccc3)cc2)O1)N1CCc2ccccc2C1	/	18.3	.	/	/	.
SMILES	rRNA inh HTS	SIRT5 inh	Statin myotox sup	E-selectin induc	FN deposit inh	FGF22 binding
Cc1nc(N/N=C/c2cccc(F)c2)cc(N2CCOCC2)n1	.	.	.	.	.	.
COc1ccccc1-c1ccc(SCc2ccccc2)nn1	-33.4	.	/	/	/	.
C[C@H]1CN([C@@H](C)CO)C(=O)Cc2cc(NC(=O)CCN3CCOCC3)ccc2O[C@@H]1CN(C)S(=O)(=O)c1ccc(F)cc1	.	.	.	.	/	.
COc1cc2oc(=O)cc(-c3ccc(-c4ccc(C)cc4)cc3)c2c(OC)c1OC	.	.	.	/	/	.
CC(Oc1ccccc1)C(=O)Nc1nc(-c2ccccn2)cs1 (centres undefined)	.	.	.	.	.	.
COc1ccc2cc(C#N)c(Nc3cccc(F)c3)nc2c1	.	.	.	/	.	43.6
O=C(Nc1ccccc1F)N[C@@H]1CC[C@H](CCNC(=O)C2CCCCC2)O[C@@H]1CO	.	.	.	.	.	.
Cc1cc(C)nc(N(C#N)Cc2ccccc2Cl)n1	.	.	68.8	.	.	.
C[C@H](NC(=O)[C@@H]1[C@@H](CO)[C@@H]2Cn3c(ccc(C4=CCCCC4)c3=O)[C@H]1N2)c1ccccc1	.	.	.	.	/	.
Cc1cc(-c2nn(-c3ccccc3F)cc2CN2CCCC(CO)C2)c(C)s1 (centres undefined)	.	.	.	/	.	43
Cc1ccc(S(=O)(=O)Nc2ccc3c(c2)CC(=O)N([C@H](C)CO)C[C@@H](C)[C@H](CN(C)Cc2ccc(Cl)c(Cl)c2)O3)cc1	.	.	103.1	.	.	.
O=C1O[C@@H](c2ccccc2)[C@@H](c2ccccc2)N2[C@@H](c3ccccc3OCCO)[C@]3(C(=O)Nc4ccc(C#CC5=CCCCC5)cc43)[C@@H](C(=O)N3CCN(c4ncccn4)CC3)[C@H]12	/	16.5	/	/	/	/
CCCC(=O)Nc1ccc2c(c1)OC[C@H](C)N(C(=O)c1cnccn1)C[C@@H](C)[C@@H](OC)CN(C)C2=O	.	.	.	.	.	.
O=C(COC(=O)COc1ccc(Cl)cc1Br)NCCC1=CCCCC1	.	.	.	29	.	.
O=C(Nc1cnn(Cc2ccccc2)c1)c1cc2nc(-c3ccco3)cc(C(F)(F)F)n2n1	/	/	124.5	/	/	/
CC(=O)Nc1ccc(N2C(=O)CSC2c2cccc([N+](=O)[O-])c2)cc1 (centres undefined)	.	.	.	.	.	44
CCCn1c(SCc2nc3ccccc3s2)n[nH]c1=O	.	.	/	.	.	.
OC1(c2ccccc2F)CCN(Cc2nnnn2Cc2ccc(F)cc2)CC1	-20.9	.	.	.	.	.
CC(=O)OC1CCC2(C)C(CCC3C2CC(=O)C2(C)C3CC(C(C(C)=O)C(C)=O)C2C(C)=O)C1 (centres undefined)	.	.	.	.	.	.
COc1ccc(/C=C/C2=NC(=C\N(C)C)/C(=O)O2)cc1	/	/	114	/	/	/
CCOc1ccc(S(=O)(=O)NCC(=O)N(C)Cc2cccnc2)cc1	/	/	109	/	/	/
O=C(Nc1ccc2c(c1)[C@H]1C[C@H](CC(=O)N3CCc4ccccc4C3)O[C@@H](CO)[C@H]1O2)C1CCOCC1	.	.	.	.	/	.
Cc1ccc(S(=O)(=O)Nc2ccc3c(c2)CC(=O)N([C@H](C)CO)C[C@H](C)[C@@H](CN(C)Cc2ccc(Cl)c(Cl)c2)O3)cc1	.	.	145.3	.	.	.
